Laboratory results reported in article PMC4739781 (Journal of materials chemistry. B, Materials for biology …, 2015).
Read-outs that look alike come from different tables or passages of the source. Values belong to the molecule of their own block, whether it stands above or below them.

Key:
[1] = tested on: A549 human lung adenocarcinoma cells; test: A549 cell cytotoxicity in the dark and after irradiation; type: cell-based; conditions: for Phototoxicity Index, PI: ratio of the dark and light A549 EC50 values
In short: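 A549 cells kept in DMEM with 10% FBS and 1% pen-strep at 37 °C, 5% CO2, below 70% confluence. Seeded at 1,500 cells/well in opti-MEM with 1% serum supreme and 1% pen-strep, then held 6 hrs. Free or CNA-loaded complex was added (0–300 μM or 0–20 μM) in the dark for 18 h. Cells were then irradiated (410 W projector, λ>400 nm filter, 30 sec pulses with 30 sec gaps, 5 min total) or kept dark, and held 72 hrs. Resazurin 73.3 μM for 4 hrs; fluorescence ex 560/em 590 nm; triplicate. PI is dark EC50 over light EC50.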

[2] = Ru complex release from PEG-ASP CNAs by dialysis under sink conditions; type: physicochemical; conditions: for Release (%) in the primary phase: two-phase fit
In short: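 Triplicate dialysis under sink conditions. Loaded CNAs at 100 μg/mL complex in diH2O, either irradiated 3 hrs (200 W, λ>400 nm, 120 J/cm²) or kept dark, in 10,000 MWCO cassettes. Dialysed at 37 °C in the dark against 5 L PBS or 10 mM phosphate buffer without NaCl (pH 6.0 or 7.4). Free complex served as control. Cassette contents were sampled over 0–48 hrs and read by MLCT-peak absorbance. Data were fitted by one-phase exponential regression, or two-phase where that fit better.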

pUC19 plasmid DNA = test: DNA agarose gel electrophoresis; type: biochemical
[3] = log P by shake flask method; type: physicochemical; conditions: Dark (protected from light)
In short: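 Shake flask method in triplicate, using n-octanol and diH2O mutually pre-saturated (4:1 mixtures, 24 hrs). Protected from light, complex at 200 μM (100 μM for the less water-soluble one) in diH2O was mixed 1:1 with n-octanol (1 mL total). Samples were shaken 10 min and centrifuged at 17,000 × g for 30 sec. Both phases were read by absorbance at the MLCT peak. Photoactivated samples were first irradiated 30 min (20 J/cm², λ>400 nm filter).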

A549 cells = test: A549 cytotoxicity with exposure limited to 8 hrs, wash, then irradiation; type: cell-based, human; conditions: irradiation λ>400 nm, 72 hrs
In short: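 Free or CNA-entrapped complex was incubated with A549 cells for 8 hrs. Extracellular compound was washed off with fresh media. Cells were irradiated (λ>400 nm), incubated 72 hrs, and viability was read as in the standard assay: 73.3 μM resazurin for 4 hrs, fluorescence ex 560/em 590 nm.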

[4] = Ru complex photoactivation; type: physicochemical; conditions: after 30 min irradiation (200 W, λ>400 nm)
In short: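 Free or CNA-loaded complex in PBS, in a 1 cm quartz cuvette 18 in from a 200 W projector with λ>400 nm cutoff filter. UV/Vis absorbance change was recorded over irradiation time. Photoactivation t1/2 (time for half the spectral change) was obtained by non-linear exponential regression.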

[5] = air-equilibrated D2O at room temperature; cited from earlier work
[6] = Ru complex loading in PEG-ASP CNAs by UV/Vis absorption at MLCT peak; type: physicochemical; conditions: maximum theoretical loading 25 wt %
In short: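 PEG-ASP(Na⁺) CNAs and Ru complex (theoretical maximum loading 25%) were dissolved in anhydrous DMSO and incubated overnight at room temperature, protected from light. Unbound complex was removed by dialysis (6,000–8,000 MWCO) against diH2O, changed twice daily for 3 days. The product was lyophilized. Loading was quantified by UV/Vis absorbance at each complex's MLCT peak.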

[7] = read-out: EC50 Dark, A549, protected from light, 72 hrs
[8] = read-out: EC50 Light, A549, 5 min light irradiation (λ>400 nm), 72 hrs

Compound: N.N.[Cl][Pt][Cl] [cisplatin, reference compound]
- Phototoxicity Index, PI [1]: 1
- EC50 [1, 7]: 2500 ± 600 nM
- EC50 [1, 8]: 2500 ± 600 nM

- Release (%) from PEG-ASP CNAs ([2]; Photoactivated, PBS (100 mM NaCl), pH 7.4, 37 °C): 77.7%
- Release (%) from PEG-ASP CNAs ([2]; Photoactivated, phosphate buffer 0 mM NaCl, pH 7.4, 37 °C): 65.8%
Compound: O.O.[Cl-].[Cl-].[Ru+2].c1ccc(-c2ccccn2)nc1.c1ccc(-c2ccccn2)nc1 [photoactivated 1, [Ru(bpy)2(H2O)2]Cl2]

- EC50 (pUC19 plasmid DNA; read-out: DNA interaction EC50 (DNA precipitation), protected from light, 40 μg/mL pUC19, 10 mM PB pH 7.4): 31300 to 62500 nM
- EC50 (pUC19 plasmid DNA; read-out: DNA interaction EC50 (single strand DNA breaks), after photoactivation (40 J/cm^2, λ>400 nm), 40 μg/mL pUC19): 15600 to 31300 nM
- log P [3]: 1.80 ± 0.02
- photo-stability: change of UV/Vis absorbance spectrum [4]: did not change
- loading efficiency in PEG-ASP CNAs [6]: 88%
- weight % of Ru complex in loaded PEG-ASP CNAs [6]: 22 wt %
- Release (%) from PEG-ASP CNAs ([2]; Dark, PBS (100 mM NaCl), pH 7.4, 37 °C): 37.0%
- Release (%) from PEG-ASP CNAs (total) ([2]; Dark, phosphate buffer 0 mM NaCl, pH 6.0, 37 °C): 46.4%
- Release (%) in the primary phase ([2]; Dark, phosphate buffer 0 mM NaCl, pH 6.0): 45.0%
- Release (%) from PEG-ASP CNAs (total) ([2]; Dark, phosphate buffer 0 mM NaCl, pH 7.4, 37 °C): 51.9%
- Release (%) in the primary phase ([2]; Dark, phosphate buffer 0 mM NaCl, pH 7.4): 45.2%
- amount released from PEG-ASP CNAs after 18 hrs ([2]; after 18 hrs, dark): approximately 20%
Compound: [Cl-].[Cl-].[Ru+2].c1ccc(-c2ccnc3c2ccc2c(-c4ccccc4)ccnc23)cc1.c1ccc(-c2ccnc3c2ccc2c(-c4ccccc4)ccnc23)cc1.c1ccc(-c2ccnc3c2ccc2c(-c4ccccc4)ccnc23)cc1 [compound 3, [Ru(dip)3]Cl2]
- potency when cells were washed after an 8 hr exposure time (A549 cells): remained potent
- Phototoxicity Index, PI [1]: >6
- EC50 [1, 7]: 600 ± 1100 nM
- EC50 [1, 8]: 100 nM
- singlet oxygen generation ΦΔ [5]: 0.42

Compound: Cc1cccc(-c2cccc(C)n2)n1 [dmbpy, 6,6′-dimethyl-2,2′-bipyridine]
- EC50 ([1]; Homo sapiens, A549, read-out: EC50 (ejected ligand cytotoxicity)): 80000 nM
